Laboratory results from ChEMBL document CHEMBL1137518, “Synthesis, biological evaluation and molecular modelling of sulfonohydrazides as selective PI3K p110alpha inhibitors” (Bioorg Med Chem, 2007).
Each block holds one compound with its values, some of them ahead of it.

Assays:
[1] = molecular target: Phosphatidylinositol 4,5-bisphosphate 3-kinase catalytic subunit alpha isoform (Homo sapiens, UniProt P42336); test: Inhibition of human recombinant p110alpha
How it was run: (§1)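 Recombinant p110/p85 complexes (p110d/p85 commercial; p110a/p85 and p110b/p85 prepared in-house), 0.1 µg enzyme with 10 µg L-α-phosphatidylinositol in Tris-HCl pH 7.4/NaCl/EDTA buffer, 1% DMSO final. 1 h at room temperature, stopped with HCl. Lipids extracted, resolved by TLC, radiolabel quantified. Means of two experiments.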

[2] = molecular target: Phosphatidylinositol 4,5-bisphosphate 3-kinase catalytic subunit beta isoform (Homo sapiens, UniProt P42338); test: Inhibition of human recombinant p110beta; how it was run: as §1
[3] = molecular target: T1, Phosphatidylinositol 4,5-bisphosphate 3-kinase catalytic subunit delta isoform (Homo sapiens, UniProt O00329); test: Inhibition of human recombinant p110delta; how it was run: as §1
T1 sequence (O00329 whole entry): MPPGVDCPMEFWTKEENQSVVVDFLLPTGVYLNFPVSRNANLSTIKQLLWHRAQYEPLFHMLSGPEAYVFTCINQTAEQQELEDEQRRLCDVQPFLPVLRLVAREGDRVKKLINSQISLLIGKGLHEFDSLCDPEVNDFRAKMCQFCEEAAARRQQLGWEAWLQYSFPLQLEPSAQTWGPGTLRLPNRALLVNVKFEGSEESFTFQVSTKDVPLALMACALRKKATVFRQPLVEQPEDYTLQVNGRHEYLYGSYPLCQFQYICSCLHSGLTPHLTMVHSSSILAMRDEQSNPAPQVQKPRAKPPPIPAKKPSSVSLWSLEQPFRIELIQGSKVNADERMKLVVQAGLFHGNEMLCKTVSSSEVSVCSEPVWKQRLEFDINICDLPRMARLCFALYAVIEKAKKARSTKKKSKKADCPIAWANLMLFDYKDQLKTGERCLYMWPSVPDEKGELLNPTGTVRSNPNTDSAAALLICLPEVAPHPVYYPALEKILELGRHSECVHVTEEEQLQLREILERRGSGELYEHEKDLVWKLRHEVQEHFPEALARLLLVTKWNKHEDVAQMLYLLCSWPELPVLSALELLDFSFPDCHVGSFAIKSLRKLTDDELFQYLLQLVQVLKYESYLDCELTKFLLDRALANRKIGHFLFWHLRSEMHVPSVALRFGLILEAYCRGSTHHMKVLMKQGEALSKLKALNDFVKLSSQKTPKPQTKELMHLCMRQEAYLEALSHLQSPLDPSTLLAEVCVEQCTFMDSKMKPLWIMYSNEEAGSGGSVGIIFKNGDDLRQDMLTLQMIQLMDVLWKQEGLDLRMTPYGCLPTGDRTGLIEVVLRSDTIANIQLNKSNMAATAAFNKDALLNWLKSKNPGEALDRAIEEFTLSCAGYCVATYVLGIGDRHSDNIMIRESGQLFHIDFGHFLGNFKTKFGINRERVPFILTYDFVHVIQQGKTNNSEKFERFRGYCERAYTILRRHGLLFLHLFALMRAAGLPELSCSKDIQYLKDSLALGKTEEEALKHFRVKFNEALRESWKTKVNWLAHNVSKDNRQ

[4] = Antiproliferative activity against human NZB5 cells; type: functional, cell-based
How it was run: (§2)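 Early-passage human cancer cell lines grown in alpha-modified MEM with insulin, transferrin, selenite and 5% FBS; 1000 cells per well. Drug added in 10-fold concentration steps up to 20 µM; incubated five days under 5% O2, 5% CO2, 90% N2. [3H]thymidine (0.04 µCi/well) added for the last 6 h, incorporation counted. Duplicates per dose; IC50 from exponential least-squares fit.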

[5] = Antiproliferative activity against human NZOV9 cells; type: functional, cell-based; how it was run: as §2

Phosphatidylinositol 4,5-bisphosphate 3-kinase catalytic subunit alpha isoform, sequence (P42336 whole entry, canonical isoform): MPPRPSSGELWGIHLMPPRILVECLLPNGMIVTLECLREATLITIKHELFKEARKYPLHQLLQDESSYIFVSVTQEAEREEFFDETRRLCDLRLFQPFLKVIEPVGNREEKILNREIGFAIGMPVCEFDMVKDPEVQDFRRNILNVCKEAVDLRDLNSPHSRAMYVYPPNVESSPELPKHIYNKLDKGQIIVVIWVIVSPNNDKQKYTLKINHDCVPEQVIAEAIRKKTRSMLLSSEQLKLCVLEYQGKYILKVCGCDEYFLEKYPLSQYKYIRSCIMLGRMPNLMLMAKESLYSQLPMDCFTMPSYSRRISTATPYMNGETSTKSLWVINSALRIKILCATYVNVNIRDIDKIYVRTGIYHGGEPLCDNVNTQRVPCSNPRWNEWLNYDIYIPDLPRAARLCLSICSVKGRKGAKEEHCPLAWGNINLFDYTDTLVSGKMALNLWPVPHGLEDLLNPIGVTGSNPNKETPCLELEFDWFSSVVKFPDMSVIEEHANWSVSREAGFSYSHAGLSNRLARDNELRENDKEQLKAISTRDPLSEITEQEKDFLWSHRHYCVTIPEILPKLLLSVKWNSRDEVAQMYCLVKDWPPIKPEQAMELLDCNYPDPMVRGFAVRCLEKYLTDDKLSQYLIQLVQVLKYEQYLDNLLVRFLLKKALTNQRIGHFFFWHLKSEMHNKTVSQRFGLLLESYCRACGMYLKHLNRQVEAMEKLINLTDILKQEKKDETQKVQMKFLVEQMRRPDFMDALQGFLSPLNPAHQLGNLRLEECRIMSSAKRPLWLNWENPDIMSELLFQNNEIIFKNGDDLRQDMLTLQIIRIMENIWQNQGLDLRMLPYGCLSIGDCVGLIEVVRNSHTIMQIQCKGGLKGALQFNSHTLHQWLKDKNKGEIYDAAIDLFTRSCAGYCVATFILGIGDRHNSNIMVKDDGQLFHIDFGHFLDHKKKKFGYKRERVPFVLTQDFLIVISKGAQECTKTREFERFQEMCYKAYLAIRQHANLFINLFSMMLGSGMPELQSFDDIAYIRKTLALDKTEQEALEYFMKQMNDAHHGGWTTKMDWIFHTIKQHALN
Phosphatidylinositol 4,5-bisphosphate 3-kinase catalytic subunit beta isoform, sequence (P42338 whole entry, canonical isoform): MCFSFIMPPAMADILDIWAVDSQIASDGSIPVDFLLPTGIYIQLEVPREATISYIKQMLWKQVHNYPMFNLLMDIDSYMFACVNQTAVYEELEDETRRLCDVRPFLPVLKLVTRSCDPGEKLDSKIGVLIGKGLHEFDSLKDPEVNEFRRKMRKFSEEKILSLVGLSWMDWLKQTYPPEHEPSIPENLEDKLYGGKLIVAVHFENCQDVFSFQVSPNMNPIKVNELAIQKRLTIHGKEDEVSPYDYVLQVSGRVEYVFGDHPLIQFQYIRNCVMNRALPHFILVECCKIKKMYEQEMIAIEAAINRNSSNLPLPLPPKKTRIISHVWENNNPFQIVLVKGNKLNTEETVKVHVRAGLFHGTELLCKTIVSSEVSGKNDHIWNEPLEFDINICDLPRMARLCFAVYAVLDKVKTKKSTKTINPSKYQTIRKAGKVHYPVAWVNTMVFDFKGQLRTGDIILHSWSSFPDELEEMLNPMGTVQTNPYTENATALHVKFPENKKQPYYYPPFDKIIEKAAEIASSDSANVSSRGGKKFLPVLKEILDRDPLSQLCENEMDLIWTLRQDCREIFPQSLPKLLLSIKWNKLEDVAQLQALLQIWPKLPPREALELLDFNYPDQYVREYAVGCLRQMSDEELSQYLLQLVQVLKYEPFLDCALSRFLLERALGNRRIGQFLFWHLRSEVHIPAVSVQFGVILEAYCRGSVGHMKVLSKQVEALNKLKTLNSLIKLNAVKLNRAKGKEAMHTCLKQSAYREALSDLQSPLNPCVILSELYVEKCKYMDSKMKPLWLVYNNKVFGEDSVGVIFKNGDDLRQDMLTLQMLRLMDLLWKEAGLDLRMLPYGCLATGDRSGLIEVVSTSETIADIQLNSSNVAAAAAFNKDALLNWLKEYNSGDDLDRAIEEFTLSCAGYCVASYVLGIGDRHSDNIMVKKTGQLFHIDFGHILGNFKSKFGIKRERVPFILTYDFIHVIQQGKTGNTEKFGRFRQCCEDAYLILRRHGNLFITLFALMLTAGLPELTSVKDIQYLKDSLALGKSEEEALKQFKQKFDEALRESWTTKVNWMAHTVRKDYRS

SMILES: Cc1ccc([N+](=O)[O-])cc1S(=O)(=O)N(C)/N=C/c1cnc2ccccn12
- IC50 [1]: 0.86 µM
- IC50 [2]: > 10 µM
- IC50 [3]: 5.4 µM
- IC50 [4]: 0.35 µM
- IC50 [5]: 0.68 µM

SMILES: Cc1ccc([N+](=O)[O-])cc1S(=O)(=O)N(C)/N=C/c1cnc2n1CCCC2
- IC50 [1]: > 10 µM
- IC50 [2]: > 10 µM
- IC50 [3]: > 10 µM
- IC50 [4]: 10 µM
- IC50 [5]: 10 µM

SMILES: Cc1ccc([N+](=O)[O-])cc1S(=O)(=O)N(C)/N=C/c1ncn2ccccc12
- IC50 [1]: > 10 µM
- IC50 [2]: > 10 µM
- IC50 [3]: > 10 µM
- IC50 [4]: 3.3 µM

SMILES: Cc1ccc([N+](=O)[O-])cc1S(=O)(=O)N(C)/N=C/c1cnc2ccccc2c1
- IC50 [1]: > 10 µM
- IC50 [2]: > 10 µM
- IC50 [3]: > 10 µM
- IC50 [4]: 3 µM
- IC50 [5]: 6 µM

SMILES: Cc1ccc([N+](=O)[O-])cc1S(=O)(=O)N(C)/N=C/c1onc2ccccc12
- IC50 [1]: 5 µM
- IC50 [2]: > 10 µM
- IC50 [3]: > 10 µM
- IC50 [4]: 3.9 µM
- IC50 [5]: 3.3 µM

SMILES: Cc1ccc([N+](=O)[O-])cc1S(=O)(=O)N(C)/N=C/c1cnc2ccc(Br)cn12
- IC50 [4]: 0.069 µM

SMILES: Cc1ccc([N+](=O)[O-])cc1S(=O)(=O)N(C)/N=C/c1ncc2ccccn12
- IC50 [1]: > 10 µM
- IC50 [2]: > 10 µM
- IC50 [3]: > 10 µM
- IC50 [4]: 2.1 µM
- IC50 [5]: 1.2 µM

SMILES: Cc1ccc([N+](=O)[O-])cc1S(=O)(=O)N(C)/N=C/c1ccnc2ccccc12
- IC50 [1]: 2.3 µM
- IC50 [2]: > 10 µM
- IC50 [3]: > 10 µM
- IC50 [4]: 1.5 µM
- IC50 [5]: 0.8 µM

SMILES: Cc1ccc([N+](=O)[O-])cc1S(=O)(=O)N(C)/N=C/c1cncn1C
- IC50 [1]: > 10 µM
- IC50 [2]: > 10 µM
- IC50 [3]: > 10 µM
- IC50 [4]: > 20 µM
- IC50 [5]: > 20 µM

The next lines start with results.

- IC50 [1]: > 10 µM
- IC50 [2]: > 10 µM
- IC50 [3]: > 10 µM
SMILES: Cc1ccc([N+](=O)[O-])cc1S(=O)(=O)N(C)/N=C/c1cn(C)c2ccccc12
- IC50 [4]: 15 µM
- IC50 [5]: > 20 µM

- IC50 [1]: 0.8 µM
- IC50 [2]: > 10 µM
- IC50 [3]: 3.6 µM
SMILES: Cc1ccc([N+](=O)[O-])cc1S(=O)(=O)N(C)/N=C/c1cncc2ccccc12
- IC50 [4]: 0.89 µM
- IC50 [5]: 0.5 µM

- IC50 [1]: 2.2 µM
- IC50 [2]: > 10 µM
- IC50 [3]: 9 µM
SMILES: Cc1ccc([N+](=O)[O-])cc1S(=O)(=O)N(C)/N=C/c1cncc2ccc(Br)cc12
- IC50 [4]: 5.1 µM
- IC50 [5]: 4.2 µM

- IC50 [1]: > 10 µM
- IC50 [2]: > 10 µM
- IC50 [3]: > 10 µM
SMILES: Cc1ccc([N+](=O)[O-])cc1S(=O)(=O)N(C)/N=C/c1coc2ccccc12
- IC50 [4]: 12 µM
- IC50 [5]: 8.5 µM

- IC50 [1]: > 10 µM
- IC50 [2]: > 10 µM
- IC50 [3]: > 10 µM
SMILES: Cc1ccc([N+](=O)[O-])cc1S(=O)(=O)N(C)/N=C/c1cncc2cc(Br)ccc12
- IC50 [4]: 6.6 µM
- IC50 [5]: 11 µM

- IC50 [1]: > 10 µM
- IC50 [2]: > 10 µM
- IC50 [3]: > 10 µM
SMILES: Cc1ccc([N+](=O)[O-])cc1S(=O)(=O)N(C)/N=C/c1cncc2c(Br)cccc12
- IC50 [4]: 5.7 µM
- IC50 [5]: 12 µM

- IC50 [1]: > 10 µM
- IC50 [2]: > 10 µM
- IC50 [3]: > 10 µM
SMILES: Cc1ccc([N+](=O)[O-])cc1S(=O)(=O)N(C)/N=C/c1csc2ccccc12
- IC50 [4]: > 20 µM
- IC50 [5]: > 20 µM

- IC50 [1]: > 10 µM
- IC50 [2]: > 10 µM
- IC50 [3]: > 10 µM
SMILES: Cc1ccc([N+](=O)[O-])cc1S(=O)(=O)N(C)/N=C/c1cccc2ccccc12
- IC50 [4]: > 20 µM
- IC50 [5]: > 20 µM
